Assay results taken from ChEMBL document CHEMBL1240328, “Selective compounds define Hsp90 as a major inhibitor of apoptosis in small-cell lung cancer” (Nat Chem Biol, 2007).
Activity calls are given as the source filed them.

What was measured:
[1] = target: Heat shock protein HSP 90-beta (Homo sapiens) (UniProt P08238); assay: Inhibition of HSP90-mediated antiapoptotic activity in human NCI-H526 cells assessed as induction of caspase-2 cleavage at 10 uM after 24 hrs by Western blot analysis; type: cell-based
Heat shock protein HSP 90-beta (Homo sapiens), sequence (P08238 whole entry): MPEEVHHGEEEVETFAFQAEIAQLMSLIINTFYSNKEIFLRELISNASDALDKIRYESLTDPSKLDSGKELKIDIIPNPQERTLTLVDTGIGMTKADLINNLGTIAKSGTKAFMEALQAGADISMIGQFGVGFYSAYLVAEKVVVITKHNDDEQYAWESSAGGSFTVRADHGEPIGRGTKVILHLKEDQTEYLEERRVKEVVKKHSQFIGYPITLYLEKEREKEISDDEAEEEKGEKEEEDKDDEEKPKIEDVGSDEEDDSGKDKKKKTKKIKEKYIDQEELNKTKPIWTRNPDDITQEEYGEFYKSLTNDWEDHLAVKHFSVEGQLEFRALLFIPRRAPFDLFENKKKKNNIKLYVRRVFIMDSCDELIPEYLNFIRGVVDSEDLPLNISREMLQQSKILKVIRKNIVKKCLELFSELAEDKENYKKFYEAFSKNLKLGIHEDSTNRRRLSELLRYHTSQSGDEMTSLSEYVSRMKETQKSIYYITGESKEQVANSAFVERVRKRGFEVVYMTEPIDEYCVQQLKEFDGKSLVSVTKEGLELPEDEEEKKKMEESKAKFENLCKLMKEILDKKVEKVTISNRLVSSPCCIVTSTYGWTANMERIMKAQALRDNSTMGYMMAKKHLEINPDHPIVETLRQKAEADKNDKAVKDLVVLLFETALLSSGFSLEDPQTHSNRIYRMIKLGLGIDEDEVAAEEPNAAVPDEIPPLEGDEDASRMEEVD
In short: (§1)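 NCI-H526 cells at 60–70% confluence were exposed to drug or DMSO for 24 h. Lysed in 50 mM Tris pH 7.4, 150 mM NaCl, 1% NP-40, with protein measured by BCA. 20–100 µg run on SDS-PAGE and blotted to nitrocellulose. Probed with cleaved-protein antibodies and peroxidase secondary at 1:5,000, with β-actin as loading control.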

[2] = target: Heat shock protein HSP 90-beta (Homo sapiens) (UniProt P08238); assay: Inhibition of HSP90-mediated antiapoptotic activity in human NCI-H526 cells assessed as induction of PARP cleavage at 10 uM after 24 hrs by Western blot analysis; type: cell-based; in short: as §1
[3] = target: Heat shock protein HSP 90-beta (Homo sapiens) (UniProt P08238); assay: Inhibition of HSP90-mediated antiapoptotic activity in human NCI-H187 cells assessed as mitochondrial membrane depolarization at 5 uM after 72 hrs by JC-1 staining-based flow cytometry; type: cell-based
In short: (§2)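 SCLC cells treated for 72 h with graded doses. Mitochondrial membrane potential read by flow cytometry after JC-1 staining, with green-only emission indicating depolarization. Sub-G1 DNA content read after propidium iodide staining. CCCP used as positive control. n = 3 repeat experiments.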

[4] = target: Heat shock protein HSP 90-beta (Homo sapiens) (UniProt P08238); assay: Inhibition of HSP90-mediated antiapoptotic activity in human NCI-N417 cells assessed as mitochondrial membrane depolarization at 5 uM after 96 hrs by JC-1 staining-based flow cytometry; type: cell-based; conditions: NCI-H417
In short: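 Mitochondrial membrane potential was measured by JC-1 staining and flow cytometry. Depolarization was scored as a shift to cells emitting only green fluorescence. The mitochondrial uncoupler CCCP served as positive control.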

[5] = target: Heat shock protein HSP 90-beta (Homo sapiens) (UniProt P08238); assay: Inhibition of HSP90-mediated antiapoptotic activity in human NCI-H526 cells assessed as subG1 accumulation at 2.5 uM after 72 hrs by propidium iodide staining-based flow cytometry; type: cell-based; in short: as §2
[6] = target: Heat shock protein HSP 90-beta (Homo sapiens) (UniProt P08238); assay: Inhibition of HSP90-mediated antiapoptotic activity in human NCI-H526 cells assessed as subG1 accumulation at 25 uM after 72 hrs by propidium iodide staining-based flow cytometry; type: cell-based; in short: as §2
[7] = target: Heat shock protein HSP 90-beta (Homo sapiens) (UniProt P08238); assay: Inhibition of HSP90-mediated antiapoptotic activity in human NCI-N417 cells assessed as subG1 accumulation at 2.5 uM after 72 hrs by propidium iodide staining-based flow cytometry; type: cell-based; conditions: NCI-H417
In short: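 Asynchronously growing cells were treated with compound, stained with propidium iodide and analysed by flow cytometry. The read-out was the percentage of cells with sub-G1 DNA content.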

[8] = target: Heat shock protein HSP 90-beta (Homo sapiens) (UniProt P08238); assay: Inhibition of HSP90-mediated antiapoptotic activity in human NCI-H187 cells assessed as subG1 accumulation at 5 uM after 72 hrs by propidium iodide staining-based flow cytometry; type: cell-based; in short: as §2
[9] = target: Heat shock protein HSP 90-beta (Homo sapiens) (UniProt P08238); assay: Inhibition of HSP90-mediated antiapoptotic activity in human NCI-H187 cells assessed as subG1 accumulation at 15 uM after 72 hrs by propidium iodide staining-based flow cytometry; type: cell-based; in short: as §2
[10] = target: Heat shock protein HSP 90-beta (Homo sapiens) (UniProt P08238); assay: Inhibition of HSP90-mediated antiapoptotic activity in human NCI-H526 cells assessed as increase in caspase-3 activity at 10 uM after 72 hrs by fluorescence assay in presence of caspase-9 inhibitor Z-LEHD-FMK; type: cell-based
In short: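 NCI-H526 cells pretreated with Z-LEHD-FMK (100 µM), then exposed to 10 µM for 72 h. Caspase-3 activation read by Z-DEVD-R110 fluorescence. Caspase-3 and PARP cleavage read by western blot. n = 3.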

[11] = target: Heat shock protein HSP 90-beta (Homo sapiens) (UniProt P08238); assay: Inhibition of HSP90-mediated antiapoptotic activity in human NCI-H526 cells assessed as induction of PARP cleavage at 10 uM after 72 hrs by fluorescence assay in presence of caspase-9 inhibitor Z-LEHD-FMK; type: cell-based
[12] = target: Heat shock protein HSP 90-beta (Homo sapiens) (UniProt P08238); assay: Effect on HSP90-mediated Bcl-XL expression in human NCI-H526 cells at 25 uM after 24 hrs by Western blot analysis; type: cell-based
In short: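 NCI-H526 cells were exposed for 24 h to drug or DMSO vehicle. Lysates were made in 50 mM Tris pH 7.4, 150 mM NaCl, 1% NP-40 and quantified by BCA. Western blot used 20–100 µg protein per lane, with β-actin as loading control.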

[13] = target: Heat shock protein HSP 90-beta (Homo sapiens) (UniProt P08238); assay: Inhibition of HSP90-mediated antiapoptotic activity in human NCI-H526 cells assessed as induction of Akt degradation at 10 uM after 24 hrs by Western blot analysis; type: cell-based
[14] = target: Heat shock protein HSP 90-beta (Homo sapiens) (UniProt P08238); assay: Inhibition of HSP90-mediated antiapoptotic activity in human NCI-H526 cells assessed as induction of Akt degradation at 20 uM after 24 hrs by Western blot analysis; type: cell-based
[15] = target: Heat shock protein HSP 90-beta (Homo sapiens) (UniProt P08238); assay: Inhibition of HSP90-mediated antiapoptotic activity in human NCI-H526 cells assessed as reduction in BAD phosphorylation at 20 uM after 24 hrs by Western blot analysis; type: cell-based
[16] = target: Heat shock protein HSP 90-beta (Homo sapiens) (UniProt P08238); assay: Inhibition of HSP90-mediated antiapoptotic activity in human NCI-H526 cells assessed as induction of Akt degradation at 50 uM after 24 hrs by Western blot analysis; type: cell-based
[17] = target: Heat shock protein HSP 90-beta (Homo sapiens) (UniProt P08238); assay: Inhibition of HSP90-mediated antiapoptotic activity in human NCI-H526 cells assessed as disruption of protein-Apaf-1 complex at 50 uM after 24 hrs by Western blot analysis; type: cell-based
In short: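 NCI-H526 cells treated for 24 h with vehicle or inhibitors (20 µM or 50 µM). Proteins isolated with Apaf-1-specific antibody and whole lysates analysed by western blot. n = 3.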

[18] = target: Heat shock protein HSP 90-beta (Homo sapiens) (UniProt P08238); assay: Inhibition of HSP90-mediated antiapoptotic activity in human SKBR3 cells assessed as induction of cell growth arrest at 20 uM after 24 hrs by propidium iodide staining-based flow cytometry; conditions: SK-BR-3
[19] = target: Heat shock protein HSP 90-beta (Homo sapiens) (UniProt P08238); assay: Inhibition of HSP90-mediated antiapoptotic activity in human MCF7 cells assessed as induction of cell growth arrest at 20 uM after 24 hrs by propidium iodide staining-based flow cytometry
[20] = target: Heat shock protein HSP 90-beta (Homo sapiens) (UniProt P08238); assay: Inhibition of HSP90-mediated antiapoptotic activity in human MCF7 cells assessed as induction of cell growth arrest at 50 uM after 24 hrs by propidium iodide staining-based flow cytometry
[21] = target: Heat shock protein HSP 90-beta (Homo sapiens) (UniProt P08238); assay: Inhibition of HSP90-mediated antiapoptotic activity in human SKBR3 cells assessed as induction of caspase-9 cleavage at 20 uM after 24 hrs by Western blot analysis; type: cell-based; conditions: SK-BR-3
In short: (§3)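 SKBr3 cells at 60–70% confluence were exposed to drug or DMSO vehicle. Lysis was in 50 mM Tris pH 7.4, 150 mM NaCl, 1% NP-40, with protein measured by BCA. Lysates of 20–100 µg were run on SDS-PAGE, blotted to nitrocellulose, probed with primary antibodies and detected with a peroxidase-conjugated secondary (1:5,000). Loading was checked with β-actin or PI(3)K p85.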

[22] = target: Heat shock protein HSP 90-beta (Homo sapiens) (UniProt P08238); assay: Inhibition of HSP90-mediated antiapoptotic activity in human SKBR3 cells assessed as induction of PARP cleavage at 20 uM after 24 hrs by Western blot analysis; type: cell-based; conditions: SK-BR-3; in short: as §3
[23] = target: Heat shock protein HSP 90-beta (Homo sapiens) (UniProt P08238); assay: Inhibition of HSP90-mediated antiapoptotic activity in human SKBR3 cells assessed as induction of caspase-3 cleavage at 50 uM after 24 hrs by Western blot analysis; type: cell-based; conditions: SK-BR-3; in short: as §3
[24] = target: Heat shock protein HSP 90-beta (Homo sapiens) (UniProt P08238); assay: Inhibition of HSP90-mediated antiapoptotic activity in human SKBR3 cells assessed as induction of caspase-9 cleavage at 50 uM after 24 hrs by Western blot analysis; type: cell-based; conditions: SK-BR-3; in short: as §3
[25] = target: Heat shock protein HSP 90-beta (Homo sapiens) (UniProt P08238); assay: Inhibition of HSP90-mediated antiapoptotic activity in human SKBR3 cells assessed as induction of PARP cleavage at 50 uM after 24 hrs by Western blot analysis; type: cell-based; conditions: SK-BR-3; in short: as §3

Measured: Activity

O=CN1CC/C(=C/c2ccc3c(c2)OCO3)C1=O
inactive: [1] | [2] | [3] | [4] | [5] | [6] | [7] | [8] | [9] | [10] | [11] | [12] | [13] | [14] | [15] | [16] | [17] | [18] | [19] | [20] | [21] | [22] | [23] | [24] | [25]
